6 compounds from ChEMBL document CHEMBL4359864, “The synthesis and in vitro biological evaluation of novel fluorinated tetrahydrobenzo[j]phenanthridine-7,12-diones against Mycobacterium tuberculosis” (Eur J Med Chem, 2019) can be followed below.

The test system of one data set is Escherichia coli. The data set can be described thus: Antibacterial activity against Escherichia coli ATCC 8739 incubated for 24 hrs by resazurin dye based fluorimetric assay. Format: functional, organism-based. Particulars: ATCC 8739, ATCC 8739, 24 h. A digest of the protocol:
(§1)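 Resazurin microtiter assay: compounds from 10 mM DMSO stock, twofold serial dilutions from 64 µM final in growth medium, in triplicate. Inoculum from frozen glycerol stocks. Exposure 24 h, or 7 days for Mtb H37Ra (7H9 + 0.5% glycerol + 10% OADC). Then 0.01% resazurin was added and plates were incubated at 37°C until pink. Fluorescence read at ex 550/em 590 nm; mean of triplicates.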

In the next data set the test system is Pseudomonas aeruginosa. Briefly: Antibacterial activity against Pseudomonas aeruginosa ATCC 9027 incubated for 24 hrs by resazurin dye based fluorimetric assay. Particulars: ATCC 9027, 24 h. Format: functional, organism-based. Put shortly: as §1
(In general: Resazurin is reduced to fluorescent resorufin, in cell work by metabolically active cells.)

The test system of another data set is Klebsiella pneumoniae. The data set can be described thus: Antibacterial activity against Klebsiella pneumoniae ATCC 13883 incubated for 24 hrs by resazurin dye based fluorimetric assay. Format: functional, organism-based. The note with it: ATCC 13883, 24 h. Put shortly:
as §1

For a further data set, the system named is Enterococcus faecium. The data set can be described thus: Antibacterial activity against Enterococcus faecium ATCC 19434 incubated for 24 hrs by resazurin dye based fluorimetric assay. Format: functional, organism-based. Particulars: ATCC 19434, 24 h. Put shortly: as §1
Another data set relates to Staphylococcus aureus. Briefly: Antibacterial activity against Staphylococcus aureus ATCC 6538 incubated for 24 hrs by resazurin dye based fluorimetric assay. The note with it: ATCC 6538, 24 h. Format: functional, organism-based. A digest of the protocol: as §1
For another data set, the system named is Streptococcus pneumoniae. Briefly: Antibacterial activity against Streptococcus pneumoniae ATCC BAA-334 incubated for 24 hrs by resazurin dye based fluorimetric assay. Format: functional, organism-based. Particulars: ATCC BAA-334, 24 h. Put shortly:
as §1

The test system of data set [1] is Mycobacterium tuberculosis. Briefly: Antibacterial activity against Mycobacterium tuberculosis H37Ra ATCC 25177 incubated for 7 days by resazurin dye based fluorimetric assay. Format: functional, organism-based. Particulars: H37Ra ATCC 25177, 168 h. Put shortly: as §1
Data set [2] concerns Mycobacterium tuberculosis. Briefly: Antimycobacterial activity against Mycobacterium tuberculosis H37Ra lux incubated for 7 days by luminometric assay. Format: functional, organism-based. The note with it: 168 h. Put shortly:
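Twofold serial dilutions in 7H9/OADC/glycerol, in triplicate, inoculated with a suspension of 10.000 RLU per mL. After 7 days, n-decanal (1% v/v in ethanol) was added and luminescence read. IC50 and MIC (90% growth reduction) were derived from the mean of triplicates.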

A short description of data set [3]: Cytotoxicity against mouse J774A.1 cells assessed as reduction in cell viability incubated for 24 hrs by neutral red uptake assay. Format: cell-based, J774.A1. Put shortly:
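J774A.1 cells in DMEM + 10% iFCS, 37°C, 5% CO2, seeded at 40.000 cells/well and left overnight. Twofold dilutions from 128 µM final; 24 h exposure. Neutral red uptake for 3 h, dye extracted with 1:1 ethanol/acetic acid, OD read at 530 nm (reference 620 nm). CC50 = 50% reduction in uptake; mean of triplicates.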

Data set [4] is described as follows: Selectivity index, ratio of […] for cytotoxicity against mouse J774A.1 cells. Format: toxicity, cell-based. Particulars: read-out: Selectivity Index.
A further data set concerns Mycobacterium marinum. Briefly: Antimycobacterial activity against Mycobacterium marinum NCTC 2275 by resazurin dye based fluorimetric assay. Format: functional, organism-based. A digest of the protocol:
(§2)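 Resazurin microtiter method as for the bacterial panel. Mycobacteria grown in 7H9 with 10% OADC and 0.5% glycerol; for BCG, 0.05% Tween 80 replaced the glycerol. Cultures were sonicated and needle-passed to single cells. Incubation at 37°C, or 32°C for M. marinum. Fluorescence read at ex 550/em 590 nm; mean of triplicates.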

Data set [5] can be described thus: Antimycobacterial activity against Mycobacterium avium subsp. avium ATCC 25291 by resazurin dye based fluorimetric assay. Format: functional. A digest of the protocol:
as §2

In data set [6] the target is T1, CYP450 (Homo sapiens, UniProt P04798+P05177+P05181+P08684+P10632+P10635+P11509+P11712+P13584+P20813+P20815+P20853+P24462+P24903+P33260+P33261+P51589+P78329+P98187+Q02928+Q08477+Q16678+Q16696+Q5TCH4+Q6VVX0+Q7Z449+Q8TAV3+Q96SQ9+Q9HB55). The data set can be described thus: Microsomal stability in human liver microsomes assessed as CYP450-mediated metabolism by measuring compound remaining at 5 uM and measured for 15 mins in presence of NADPH by UPLC-MS/MS analysis (reference value: 100%). Format: ADME. Particulars: read-out: Stability. A digest of the protocol: (§3)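 Compound at 5 µM with 0.5 mg/mL liver microsomes in PBS. Phase I was started with 1 mM NADPH; phase II used 2 mM UDPGA. Diclofenac served as reference. Samples taken at 0, 15, 30 and 60 min were quenched in ice-cold acetonitrile, centrifuged at 4°C and analysed by LC-MS. Mean of at least two replicates ± SD.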
On the technique in general: Microsomes from liver hold many membrane-bound enzymes, among them those of drug oxidation.

Data set [7] deals with T1, CYP450. Briefly: Microsomal stability in human liver microsomes assessed as CYP450-mediated metabolism by measuring compound remaining at 5 uM and measured for 30 mins in presence of NADPH by UPLC-MS/MS analysis (reference value: 100%). Format: ADME. The note with it: read-out: Stability. Put shortly: as §3
Data set [8] has as its target T1, CYP450. Briefly: Microsomal stability in human liver microsomes assessed as CYP450-mediated metabolism by measuring compound remaining at 5 uM and measured for 60 mins in presence of NADPH by UPLC-MS/MS analysis (reference value: 100%). Format: ADME. Particulars: read-out: Stability. Put shortly: as §3
Data set [9] addresses T2, UGT (Homo sapiens, UniProt O60656+O75310+O75795+P06133+P0DTE4+P0DTE5+P16662+P19224+P22309+P22310+P35503+P35504+P36537+P54855+Q6UWM9+Q9BY64+Q9HAW7+Q9HAW8+Q9HAW9). Briefly: Microsomal stability in human liver microsomes assessed as UGT-mediated metabolism by measuring compound remaining at 5 uM and measured for 15 mins in presence of UDPGA by UPLC-MS/MS analysis (reference value: 100%). Format: ADME. The note with it: read-out: Stability. Put shortly:
as §3

In data set [10] the target is T2, UGT. Briefly: Microsomal stability in human liver microsomes assessed as UGT-mediated metabolism by measuring compound remaining at 5 uM and measured for 30 mins in presence of UDPGA by UPLC-MS/MS analysis (reference value: 100%). Format: ADME. The note with it: read-out: Stability. A digest of the protocol: as §3
Data set [11] concerns the target T2, UGT. The data set can be described thus: Microsomal stability in human liver microsomes assessed as UGT-mediated metabolism by measuring compound remaining at 5 uM and measured for 60 mins in presence of UDPGA by UPLC-MS/MS analysis (reference value: 100%). Format: ADME. Particulars: read-out: Stability. A digest of the protocol: as §3
Data set [12] relates to CYP450. The data set can be described thus: Microsomal stability in mouse liver microsomes assessed as CYP450-mediated metabolism by measuring compound remaining at 5 uM and measured for 15 mins in presence of NADPH by UPLC-MS/MS analysis (reference value: 100%). Format: ADME. The note with it: read-out: Stability. A digest of the protocol:
as §3

In data set [13] the test system is CYP450. Briefly: Microsomal stability in mouse liver microsomes assessed as CYP450-mediated metabolism by measuring compound remaining at 5 uM and measured for 30 mins in presence of NADPH by UPLC-MS/MS analysis (reference value: 100%). Format: ADME. Particulars: read-out: Stability. A digest of the protocol:
as §3

The test system of data set [14] is CYP450. Briefly: Microsomal stability in mouse liver microsomes assessed as CYP450-mediated metabolism by measuring compound remaining at 5 uM and measured for 60 mins in presence of NADPH by UPLC-MS/MS analysis (reference value: 100%). Format: ADME. Particulars: read-out: Stability. A digest of the protocol:
as §3

Data set [15] has as its system UGT. The data set can be described thus: Microsomal stability in mouse liver microsomes assessed as UGT-mediated metabolism by measuring compound remaining at 5 uM and measured for 15 mins in presence of UDPGA by UPLC-MS/MS analysis (reference value: 100%). Format: ADME. Particulars: read-out: Stability. A digest of the protocol: as §3
In data set [16] the test system is UGT. Briefly: Microsomal stability in mouse liver microsomes assessed as UGT-mediated metabolism by measuring compound remaining at 5 uM and measured for 30 mins in presence of UDPGA by UPLC-MS/MS analysis (reference value: 100%). Format: ADME. The note with it: read-out: Stability. Put shortly:
as §3

Data set [17] deals with UGT. Briefly: Microsomal stability in mouse liver microsomes assessed as UGT-mediated metabolism by measuring compound remaining at 5 uM and measured for 60 mins in presence of UDPGA by UPLC-MS/MS analysis (reference value: 100%). Format: ADME. The note with it: read-out: Stability. Put shortly: as §3

Converted amounts (≈) assume the structure as drawn.

For the compound `O=C1C2=C(C(=O)c3c1cnc1cc(F)ccc31)C1CCC2C1` (configuration not stated), the IC50 in the data set on Escherichia coli was greater than 64 µM; with Pseudomonas aeruginosa, greater than 64 µM; in the data set with Klebsiella pneumoniae, greater than 64 µM; in the data set with Enterococcus faecium it was greater than 64 µM; in the data set with Staphylococcus aureus it was greater than 64 µM; with Streptococcus pneumoniae, 32 to 64 µM. Further, the IC50 in [1] is 1 to 2 µM; in data set [2] it was 1.8 µM; with Mycobacterium marinum, 3.22 µM; in [5], 0.43 µM. In data set [2], the MIC90 worked out at 10.2 µM (≈ 3 µg/mL). Besides, the CC50 at 24 h in data set [3] stood at 35.2 µM. The selectivity ratio in data set [4] was found to be 3.44. Besides, the remaining at 0.25 h, 5 µM at CYP450 [6] was found to be 100%; on UGT [9], 79%; in the data set with CYP450 [12], 100%; with UGT [15], 89%. Besides, the remaining at 0.5 h, 5 µM at CYP450 [7] stood at 100%; at UGT [10], 76%; with CYP450 [13] it was 100%; in the data set on UGT [16], 88%. Further, the remaining at 1 h, 5 µM stood at 100% at CYP450 [8], 60% at UGT [11], 100% with CYP450 [14] and 73% in the data set with UGT [17].

Take `O=C1C2=C(C(=O)c3c1cnc1cc(C(F)(F)F)ccc31)C1CCC2C1` (configuration not stated): the IC50 in the data set with Escherichia coli was greater than 64 µM; in the data set on Pseudomonas aeruginosa, greater than 64 µM; in the data set on Klebsiella pneumoniae, greater than 64 µM; with Enterococcus faecium, greater than 64 µM; with Staphylococcus aureus, greater than 64 µM; with Streptococcus pneumoniae it was 32 to 64 µM. Besides, the IC50 in data set [1] is 2 to 4 µM; in data set [2] it was 3.05 µM; in the data set with Mycobacterium marinum, 9 µM; in data set [5], 3.24 µM. This compound yielded an MIC90 in data set [2] of 7.95 µM (≈ 2.73 µg/mL). In addition, in data set [3], the CC50 at 24 h was 122 µM. The selectivity ratio in [4] was found to be 15.4. In addition, the remaining at 0.25 h, 5 µM on CYP450 [6] was 100%; at UGT [9] it was 71%; with CYP450 [12] it was 100%; in the data set with UGT [15] it was 62%. Also, the remaining at 0.5 h, 5 µM on CYP450 [7] turned out to be 100%; on UGT [10], 63%; with CYP450 [13] it was 100%; in the data set with UGT [16] it was 70%. Further, the remaining at 1 h, 5 µM was 100% at CYP450 [8], 63% at UGT [11], 100% in the data set on CYP450 [14] and 51% in the data set on UGT [17].

Consider `CCn1cc(C(=O)O)c(=O)c2cc(F)c(N3CCNCC3)cc21` [NORFLOXACIN], for which the IC50 in the data set on Escherichia coli is greater than 0.25 µM; with Pseudomonas aeruginosa, greater than 0.5 µM.

On to `O=C(O)c1cn(C2CC2)c2cc(N3CCNCC3)c(F)cc2c1=O` [CIPROFLOXACIN], for which the IC50 with Klebsiella pneumoniae is less than 0.25 µM.

Regarding `NNC(=O)c1ccncc1` [ISONIAZID], the IC50 in [1] is less than 0.25 µM; in [2] it was 0.11 µM. Further, the MIC90 in data set [2] amounted to 0.31 µM (≈ 0.0425 µg/mL).

As for `CC/C(=C(\c1ccccc1)c1ccc(OCCN(C)C)cc1)c1ccccc1` [TAMOXIFEN], in [3], the CC50 at 24 h worked out at 11.1 µM.

Broadly, the IC50 is the concentration that gives 50% inhibition. Broadly, the MIC90 is an inhibitory concentration at the 90% level, which refers to growth in some studies and to a panel of isolates in others. Broadly, the CC50 is the concentration at which the toxic effect on the cells reaches its halfway point.
